Results on three compounds are retold here after ChEMBL document CHEMBL1123282, “Antiinflammatory activity of substituted 6-hydroxypyrimido[2,1-f]purine-2,4,8(1H,3H,9H)-triones. Atypical nonsteroidal antiinflammatory agents” (J Med Chem, 1986).

The species entered for experiment [1] is Rattus norvegicus. The experiment is described as follows: Delayed Type hypersensitivity (DTH) is measured by increase in ear thickness 24 hours after antigen injection into pinna. Format: functional.
The test system of experiment [2] is Rattus norvegicus. Put plainly: Compound was tested in vivo for antiinflammatory activity against chronic adjuvant arthritic rat by therapeutic inhibition 2 degree paw after peroral administration of 5 mg/kg of dose. The note with it: po, read-out: Inhibition.
Experiment [3] deals with Rattus norvegicus. The experiment is described as follows: Antiinflammatory activity against collagen II arthritis in rats, activity% inhibition in injected paw edema. The class given is functional. Also on record: concentration or dose not given beside the values. The essentials: (§1)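 Rats immunised with bovine articular-cartilage type II collagen (dissolved in 0.01 M AcOH for 24 h at 4 °C, dialysed against saline) mixed in equal volume with incomplete Freund's adjuvant. Paws were examined weekly for 7 weeks. An animal counted as arthritic at Δ paw volume ≥8.0 (injected paw) or ≥4.0 (noninjected paw). Bone lesions were scored on lateral-projection foot radiographs. 16 rats/group.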

Experiment [4] concerns Rattus norvegicus. Put plainly: Compound was tested in vivo for antiinflammatory activity against rats by RPAR(reverse passive Arthus reaction) synovitis method. The class given is functional. The essentials:
(§2)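 Lewis rats, oral drug or placebo 1 h before iv BSA (2.28 mg in saline), then intraarticular rabbit anti-BSA (0.54 mg) into one knee and saline into the other, under light anesthesia. Second oral dose at 3 h; the total of both doses is the calculated dose. About 17 h after induction, subpatellar tissue with synovium is excised and weighed. Response is antibody-minus-saline knee weight, tested by analysis of variance.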

Experiment [5] concerns Rattus norvegicus. Put plainly: Compound was tested in vivo for antiinflammatory activity against chronic adjuvant arthritic rat by therapeutic inhibition 1 degree paw after peroral administration of 5 mg/kg of dose. The note with it: po, read-out: Inhibition.
The test system of experiment [6] is Rattus norvegicus. Put plainly: Antiinflammatory activity against collagen II arthritis in rats, activity % inhibition in noninjected paw edema. The class given is functional. On the set-up: concentration or dose not given beside the values. The essentials: as §1
The species entered for experiment [7] is Rattus norvegicus. The experiment is described as follows: Antiinflammatory activity on the development of collagen II arthritis in rats, measured based on animals positive for arthritis by the presence of bone lesions. Format: functional. The procedure, abridged: as §1
The species entered for experiment [8] is Rattus norvegicus. Put plainly: Antiinflammatory activity by immune response to collagen II antigen in rats antibody titer was determined by passive hemagglutinination. Format: functional. The procedure, abridged: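 In rats with bovine type II collagen/incomplete Freund's adjuvant arthritis, the antibody response to collagen II was titred by passive hemagglutination. The delayed-type hypersensitivity component, ear thickness 24 h after intrapinna antigen, was read at day 21.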

The test system of experiment [9] is Rattus norvegicus. Put plainly: Antiinflammatory activity on the development of collagen II arthritis in rats, measured based on animals positive for arthritis by the presence of paw edema. Format: functional. The procedure, abridged:
as §1

Experiment [10] has as its system Rattus norvegicus. The experiment is described as follows: Compound was tested in vivo for antiinflammatory activity against chronic adjuvant arthritic rat by prophylactic inhibition 2 degree paw after peroral administration of 2 mg/kg of dose. To be noted: po, read-out: Inhibition.
Experiment [11] deals with Rattus norvegicus. Put plainly: Compound was tested in vivo for antiinflammatory activity against chronic adjuvant arthritic rat by prophylactic inhibition 1 degree paw after peroral administration of 2 mg/kg of dose. The note with it: po, read-out: Inhibition.
In experiment [12] the test system is Rattus norvegicus. The experiment is described as follows: compound was tested in vivo for antiinflammatory activity against rats by RPAR(reverse passive Arthus reaction) synovitis method. The class given is functional. The essentials: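 Lewis rats dosed orally 1 h before iv BSA (2.28 mg) and intraarticular rabbit anti-BSA (0.54 mg) into one knee, saline into the other; dosed orally again at 3 h. Total dose counted. At about 17 h, subpatellar tissue with synovium weighed; Δ weight between the two knees taken as the response. Compared with lesion controls by ANOVA.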

Experiment [13] concerns Rattus norvegicus. The experiment is described as follows: Compound was tested in vivo for antiinflammatory activity against chronic adjuvant arthritic rat by prophylactic inhibition 2 degree paw after peroral administration of 18 mg/kg of dose. To be noted: route oral. Format: functional. The essentials:
(§3)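 Prophylactic adjuvant arthritis: heat-killed Mycobacterium tuberculosis powder in paraffin oil (6 mg/mL), 0.1 mL injected into the left hind paw. Drug given orally 1 h before adjuvant, then for 21 consecutive days; controls received methyl cellulose. Left (1°) and right (2°) hind paw volumes were measured by plethysmograph.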

Experiment [14] relates to Rattus norvegicus. The experiment is described as follows: Compound was tested in vivo for antiinflammatory activity against chronic adjuvant arthritic rat by therapeutic inhibition 1 degree paw after peroral administration of 9 mg/kg of dose. Format: functional. The note with it: route oral.
Experiment [15] deals with Rattus norvegicus. Put plainly: In vivo antiinflammatory activity against rats by RPAR(reverse passive Arthus reaction) synovitis method. Also on record: concentration or dose not given beside the values. The class given is functional. The procedure, abridged:
as §2

The target of experiment [16] is Cyclooxygenase (Rattus norvegicus) (UniProt P35355+Q63921). The experiment is described as follows: In vitro inhibitory activity against Prostaglandin G/H synthase in rat neutrophils at a dose of 50 uM.
The subject of experiment [17] is Rattus norvegicus. The experiment is described as follows: Compound was tested in vivo for antiinflammatory activity against chronic adjuvant arthritic rat by therapeutic inhibition 2 degree paw after peroral administration of 9 mg/kg of dose. The class given is functional. To be noted: route oral.
Experiment [18] has as its system Rattus norvegicus. The experiment is described as follows: Compound was tested in vivo for antiinflammatory activity against chronic adjuvant arthritic rat by prophylactic inhibition 2 degree paw after peroral administration of 36 mg/kg of dose. The class given is functional. To be noted: po.
In experiment [19] the test system is Rattus norvegicus. Put plainly: Compound was tested in vivo against chronic adjuvant arthritic rat by prophylactic inhibition 2 degree paw. Relative potency with respect to (8-Benzyl-5-hydroxy-1,3-dimethyl-6-propyl-1H,8H-1,3,4b,8,9-pentaaza-fluorene-2,4,7-trione). Format: functional.
Experiment [20] has as its target T1, Polyunsaturated fatty acid 5-lipoxygenase (Rattus norvegicus) (UniProt P12527).
T1 sequence (whole entry): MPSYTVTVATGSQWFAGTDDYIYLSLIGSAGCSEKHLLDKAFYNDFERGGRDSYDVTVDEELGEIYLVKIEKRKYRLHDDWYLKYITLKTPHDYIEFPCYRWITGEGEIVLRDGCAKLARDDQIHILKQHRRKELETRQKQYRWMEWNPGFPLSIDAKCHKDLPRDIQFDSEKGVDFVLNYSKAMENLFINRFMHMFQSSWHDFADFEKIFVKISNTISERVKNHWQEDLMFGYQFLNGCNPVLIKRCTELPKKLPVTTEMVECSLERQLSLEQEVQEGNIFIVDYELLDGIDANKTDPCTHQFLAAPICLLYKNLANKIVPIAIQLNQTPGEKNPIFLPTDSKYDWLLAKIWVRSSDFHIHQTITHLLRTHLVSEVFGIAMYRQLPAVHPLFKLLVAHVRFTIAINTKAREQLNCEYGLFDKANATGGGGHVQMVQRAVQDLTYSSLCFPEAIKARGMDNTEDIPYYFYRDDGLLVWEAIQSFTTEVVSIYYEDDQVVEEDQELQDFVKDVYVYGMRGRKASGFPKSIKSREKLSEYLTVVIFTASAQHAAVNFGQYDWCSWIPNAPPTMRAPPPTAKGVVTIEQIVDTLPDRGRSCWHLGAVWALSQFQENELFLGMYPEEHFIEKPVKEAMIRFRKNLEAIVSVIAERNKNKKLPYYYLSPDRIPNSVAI
Put plainly: In vitro inhibitory activity against Lipoxygenase in rat neutrophils at a dose of 50 uM. The essentials: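 Neutrophils come from the 4 h pleural exudate of male Wistar-Lewis rats given iv BSA plus intrapleural rabbit anti-BSA IgG. Cells are washed, red cells lysed with NH4Cl, and resuspended at about 5×10^6 cells/0.1 mL in Tris pH 7.4 with NaCl and 1 mM CaCl2. Cells are preincubated with compound 4 min at room temperature.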

Experiment [21] relates to Rattus norvegicus. Put plainly: Compound was tested in vivo for antiinflammatory activity against chronic adjuvant arthritic rat by prophylactic inhibition 1 degree paw after peroral administration of 18 mg/kg of dose. The class given is functional. The procedure, abridged: as §3
Experiment [22] deals with Rattus norvegicus. Put plainly: Compound was tested in vivo for antiinflammatory activity against chronic adjuvant arthritic rat by prophylactic inhibition 1 degree paw after peroral administration of 36 mg/kg of dose. The class given is functional. To be noted: po.
In experiment [23] the test system is Rattus norvegicus. The experiment is described as follows: Compound was tested in vivo for antiinflammatory activity against chronic adjuvant arthritic rat by therapeutic inhibition 1 degree paw after peroral administration of 36 mg/kg of dose. To be noted: route oral.
Experiment [24] deals with Rattus norvegicus. Put plainly: Tested in vivo for antiinflammatory activity against chronic adjuvant arthritic rat by prophylactic inhibition 2 degree paw after peroral administration of 9 mg/kg of dose. The note with it: route oral. The class given is functional. The procedure, abridged: (§4)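 Prophylactic regimen, rats. Adjuvant is heat-killed Mycobacterium tuberculosis ground to a fine powder in paraffin oil (6 mg/mL); 0.1 mL is injected into the left hind paw. Oral drug is given 1 h before adjuvant challenge, then for 21 consecutive days; controls receive methyl cellulose. Left (1°) and right (2°) hind paw volumes are measured by plethysmograph.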

In experiment [25] the test system is Rattus norvegicus. The experiment is described as follows: Compound was tested in vivo for antiinflammatory activity against chronic adjuvant arthritic rat by therapeutic inhibition 2 degree paw after peroral administration of 36 mg/kg of dose. To be noted: route oral.
Experiment [26] relates to Rattus norvegicus. Put plainly: Compound was tested in vivo for antiinflammatory activity against chronic adjuvant arthritic rat by therapeutic inhibition 2 degree paw. Relative potency with respect to (8-Benzyl-5-hydroxy-1,3-dimethyl-6-propyl-1H,8H-1,3,4b,8,9-pentaaza-fluorene-2. Format: functional.
The subject of experiment [27] is Rattus norvegicus. The experiment is described as follows: Tested in vivo for antiinflammatory activity against chronic adjuvant arthritic rat by prophylactic inhibition 1 degree paw after peroral administration of 9 mg/kg of dose. To be noted: route oral. Format: functional. The essentials: as §4

Where “and” joins values, the source holds several entries; their conditions need not be identical. Identical values can stand only once.

By Inhibition is commonly meant the percentage by which the read-out fell short of the control. A word on the ED50: it is the midpoint of the dose-response relation. Turning to `CN1C(C(=O)Nc2ccccn2)=C(O)c2ccccc2S1(=O)=O` [PIROXICAM], in the experiment filed under Rattus norvegicus [1], the DTH came to 0.0526 mm. Besides, the results for the inhibition in vivo at 5 mg/kg in the experiment on Rattus norvegicus [2] and with Rattus norvegicus [5] were 80% and 68%, respectively. The Inhibition in the experiment on Rattus norvegicus [3] and in the experiment on Rattus norvegicus [6] was 0% each time. In the experiment with Rattus norvegicus [4], this compound had an ED50 of 3.5 mg/kg. Also, the figures for the Positive in the experiment listed under Rattus norvegicus [7] and with Rattus norvegicus [9] were 60% and 73.3%, respectively. Further, in the experiment listed under Rattus norvegicus [8], the Antibody titer was 12.2. The inhibition in vivo at 2 mg/kg was 84% in the experiment with Rattus norvegicus [10] and 66% with Rattus norvegicus [11].
Consider `Cn1c(=O)c2c(nc3n(Cc4ccccc4)c(=O)/c(=C/O)c(=O)n23)n(C)c1=O`, for which, in the experiment with Rattus norvegicus [12], the Inhibition is recorded as 14%.
By inhibition is commonly meant the change of the read-out against control, counted positive when it falls. Regarding `CCCc1c(O)n(Cc2ccccc2)c2nc3c(c(=O)n(C)c(=O)n3C)n2c1=O`, the DTH in the experiment filed under Rattus norvegicus [1] was 0.0464 mm. In addition, the inhibition in vivo at 18 mg/kg in the experiment on Rattus norvegicus [13] was found to be 52%; with Rattus norvegicus [21] (Rattus norvegicus, po), 41%. Further, the inhibition in vivo at 9 mg/kg was 17% in the experiment on Rattus norvegicus [14], 15% in the experiment on Rattus norvegicus [17], 38% in the experiment on Rattus norvegicus [24] and 16% in the experiment on Rattus norvegicus [27]. For the same compound, the Inhibition in the experiment with Rattus norvegicus [15] is 33%; in the experiment with Rattus norvegicus [3], 9.6%; with Rattus norvegicus [6], 37.5%; with Rattus norvegicus [21] (route oral, 18 mg/kg), 41%; in the experiment with Rattus norvegicus [23], 64%; in the experiment on Rattus norvegicus [25], 77%. Also, the inhibition was 43% in experiment [16]; 0% and 5% in experiment [20]. Moreover, the inhibition in vivo at 36 mg/kg was 78% in the experiment on Rattus norvegicus [18] and 59% in the experiment with Rattus norvegicus [22]. For the same compound, the Relative potency in the experiment on Rattus norvegicus [19] and with Rattus norvegicus [26] was 1 each time. The Positive in the experiment listed under Rattus norvegicus [7] and with Rattus norvegicus [9] was 26.7% in each case. In the experiment listed under Rattus norvegicus [8], this compound displayed an Antibody titer of 9.2.
